An excerpt weighted towards active compounds, which were near 3.9% of everything screened.
tim23-1 inh: growth inhibitors of tim23-1 mutant yeast; AID 463212; 1.3% of 330,000 active; inhibition, % at 20 µM; S. cerevisiae tim23-1 growth, BacTiter-Glo luminescence, 24 h;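 active means growth inhibition of the mutant yeast at or above 50%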;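 further: temperature-sensitive mutant grown at 25 °C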
CHOP UPR activ: apoptotic UPR (CHOP) activation; AID 449763; activation, % at 10 µM; 0.34% of 330,000 active; CHO-CHOP luciferase reporter, luminescence; percent of tunicamycin response over DMSO baseline;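 active means at 10 µM dose, activation of 40% or more, normalized to positive control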
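measured by = luciferase luminescence | assay system = CHO-CHOP cells, stable luciferase reporter of PERK-eIF2a-CHOP signalling | amount = 500 reporter cells seeded per well | timing = 6 h compound exposure at 37 °C after overnight seeding | controls = positive tunicamycin 10 µg/mL, negative DMSO alone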
tim10-1 inh: tim10-1 yeast growth inhibition. S. cerevisiae tim10-1 ts strain growth, BacTiter-Glo, 24 h. inhibition, % at 20 µM. 2.2% of 330,000 active. AID 463190;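 active means inhibition of at least 40%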;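 further: mutant grown at 25 °C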
UPR XBP1 act: activators of adaptive arm of unfolded protein response (XBP1); activation, % at 20 µM; CHO-XBP1 luciferase reporter, IRE1-XBP1 UPR activation, luminescence; percent of tunicamycin response, DMSO as zero; 0.33% of 330,000 active;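 active means versus positive control, 20 µM dose yields 30% or more activation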
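Material – CHO cell line with stable XBP1 luciferase reporter · Buffer or medium – F12 plus 10% FBS · Compound – single point, 20 µM final compound, 1% DMSO · Schedule – 16-18 h cell attachment at 37 °C, then 6 h compound exposure · Signal – Steady-Glo luminescence read · Benchmarks – high control tunicamycin 10 µg/mL final, low control DMSO vehicle only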
TIM10 inh: inhibits growth of TIM10 yeast strain; inhibition, % at 10 µM; S. cerevisiae TIM10 strain growth, BacTiter-Glo luminescence, 24 h; AID 463195; 1.4% of 330,000 active;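 active means inhibition of 40% or more at the single tested concentration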;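 further: wild-type TIM10 isogenic control strain grown at permissive 25 °C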
tim10-1 confirm: confirmation of tim10-1 mutant yeast growth inhibitors; S. cerevisiae tim10-1 ts strain growth, BacTiter-Glo, 24 h; shares compounds with tim10-1 inh; AID 463213; 56% of 7,400 active; inhibition, % at 20 µM;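 active means inhibition of yeast growth at or above a set limit in either of two repeat tests at 20 µM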;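 further: tim10-1 mutant grown at permissive 25 °C to find synthetic lethal compounds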
A number is an active result; – = inactive; · = no result shown.

SMILES	tim23-1 inh	CHOP UPR activ	tim10-1 inh	UPR XBP1 act	TIM10 inh	tim10-1 confirm
N#Cc1cc(Oc2cccc3cccnc23)c(-n2nnc3ccccc32)cc1C#N	–	–	48	–	–	33
O=C(NC(=S)N1CCN(c2ccc(F)cc2)CC1)C12CC3CC(CC(C3)C1)C2	–	–	–	–	–	·
COc1ccc(Nc2nc(N)c(C(=O)c3ccc(OC)cc3)s2)cc1	–	–	44	–	–	–
COc1ccc(C2C(C#N)=C(N)N(c3sc4c(c3C#N)CCCC4)C3=C2C(=O)CC(C)(C)C3)cc1 (configuration not stated)	–	–	–	–	–	·
CCOc1cc(C(=S)N2CCN(C)CC2)ccc1OCC(=O)N1CCCC1	–	–	–	–	–	·
CC(=O)c1cccc(NC(=O)C2CCN(C(=O)c3cccs3)CC2)c1	–	–	–	–	–	·
N/C(=N\OC(=O)CCCOc1ccc(Cl)cc1Cl)c1ccccn1	–	–	59	–	–	39
Brc1cccc(-c2nnc(SCc3ccon3)n2-c2ccccc2)c1	–	–	41	–	–	–
CCCCCCCCCS(=O)(=O)N/N=C/c1cccc([N+](=O)[O-])c1	–	–	42	–	–	–
Cc1cc(C)n(-c2c(C)[nH]c3ccccc23)n1	–	–	–	–	–	·
Cc1cccc(OCCNC(=O)CCc2ccccc2)c1	–	–	–	–	–	·
COc1ccc(N2CCN(C(=O)c3ccc(CS(=O)(=O)c4ccc(OC)cc4)o3)CC2)cc1	–	–	–	–	–	·
O=C(CSCc1cccc(Br)c1)N/N=C/c1ccc2c(c1)OCO2	–	–	43	–	–	36
CN(C)c1cc2c(c(N(C)C)c1)C(=O)c1ccccc1C2=O	–	–	44	–	–	34
CCC1CCCCN1S(=O)(=O)c1ccc(NC(=O)c2nc(S(C)(=O)=O)ncc2Cl)cc1 (configuration not stated)	–	–	54	–	–	–
N#C/C(=C\c1cn[nH]c1-c1ccc(Cl)cc1)C(=O)NCc1ccccc1	–	–	43.0	–	–	45.9
COc1ccc2[nH]c3c(c2c1)CCNC3C1CC=C(C)CC1 (configuration not stated)	–	–	–	–	–	·
Cn1cc(C(C[N+](=O)[O-])c2ccccc2)c2ccccc21 (configuration not stated)	–	–	40	–	–	49
Cc1ccccc1-n1c(SCC(=O)Nc2ccccc2Cl)nc2n[nH]c(C)c2c1=N	–	–	41.6	–	–	–
O=C(Nc1ncc2c(n1)-c1ccccc1CC2)c1ccc(Cl)cc1	–	–	47	–	–	37
COC(=O)COc1ccc(NS(=O)(=O)c2cccc([N+](=O)[O-])c2)cc1	–	–	–	–	–	·
CCN(CC(=O)Nc1ccc(Br)cc1)CC(=O)Nc1cc(C)on1	–	–	–	–	–	·
Cc1cc(NC(=O)CCC(=O)N(CC(=O)NC2CCCC2)c2ccc(Cl)c(Cl)c2)no1	–	–	–	–	–	·
CC1CCC2(CC1)NC(=O)N(CC(=O)c1ccc(Cl)s1)C2=O (configuration not stated)	–	–	–	–	–	·
C/C(=N\NC(=O)c1cccc(S(=O)(=O)N2CCCC2)c1)c1ccc(OCC(=O)N(C)C)cc1	–	–	–	–	–	·
SMILES	tim23-1 inh	CHOP UPR activ	tim10-1 inh	UPR XBP1 act	TIM10 inh	tim10-1 confirm
CCOc1c2c(nc3ccc(Cl)cc13)CCC2	–	–	41	–	–	32
Cc1ccc(-c2nc3cc(C)ccc3o2)cc1	–	–	–	–	–	·
c1ccc(C(c2ccccc2)c2ccn[nH]2)cc1	–	–	44	–	–	–
N#Cc1ccc(C(=O)NC23CC4CC(CC(C4)C2)C3)cc1	–	–	40.6	–	–	–
Cc1c(C(=O)N2CCc3ccccc3C2)sc2nc(-c3ccccc3)cn12	–	–	51	–	–	35
Cc1cc(Nc2ccccc2)n(-c2ccccc2)n1	–	–	–	–	–	·
CCCCN1C(=O)c2ccc(C(=O)Nc3ccccc3N3CCOCC3)cc2C1=O	–	–	42.8	–	–	–
CCN1c2ccccc2-c2nc3ccccc3n2C1c1cccs1 (configuration not stated)	–	–	40	–	–	–
CCCC(C)C(=O)Nc1ncc(S(=O)(=O)c2ccc([N+](=O)[O-])cc2)s1 (configuration not stated)	–	–	–	–	–	·
CSc1cccc(N2CC(C(=O)Nc3ccccc3N3CCCC3)CC2=O)c1 (configuration not stated)	–	–	–	–	–	·
O=C1C(Cc2ccccc2)Nc2ncnc(N3CCc4ccccc4C3)c2N1Cc1ccc(Br)cc1 (configuration not stated)	–	–	41	–	–	–
Clc1ccccc1-c1nnc2sc(-c3ccc(Br)o3)nn12	–	–	40	–	–	30
Cc1ccc(C(=O)N2CCN(c3ccc(NC(=O)c4ccc(Br)o4)cc3)CC2)cc1	–	–	52	–	–	31
CC[N+](CC)(CC#Cc1ccccc1)CC(=O)c1ccc(Cl)cc1	–	–	50.8	–	–	44.9
Cc1noc(C)c1NC(=O)Nc1ccc2c(c1)CC(=O)N([C@@H](C)CO)C[C@@H](C)[C@@H](CN(C)C(=O)Nc1cccc3ccccc13)O2	–	–	–	–	–	·
Cc1cc(C)c(OCC(=O)Nc2ccccc2N2CCOCC2)c(C)c1	–	–	46.5	–	–	32.5
CC(C)(C)OC(=O)N1CCC(Cc2cc(-c3cccc(Br)c3)no2)(C(=O)O)CC1	–	–	–	–	–	·
Cc1noc(/C=C/c2ccccc2F)c1S(=O)(=O)N1CCC(C(=O)N2CCN(C)CC2)CC1	–	–	40	–	–	–
CCc1c(C(=O)NCc2ccccc2Cl)[nH]c(C)c1C(C)=O	–	–	55.8	–	–	–
OCCN1CCN(CCCN2c3ccccc3Sc3ccc(C(F)(F)F)cc32)CC1	–	–	42	–	–	30
CC(C)c1ccc(NC(=S)N2CCN(S(=O)(=O)c3ccccc3)CC2)cc1	–	–	41	–	–	–
O=C1C2C3C=CC(C3)C2C(=O)N1CCN1CCN(S(=O)(=O)/C=C/c2ccccc2)CC1 (configuration not stated)	–	–	42	–	–	–
N/C(=N\OC(=O)CCCc1ccccc1)c1cccnc1	–	–	–	–	–	·
CC1CCCC(NC(=O)CN2C(=O)NC(c3ccccc3)(c3ccccc3)C2=O)C1C (configuration not stated)	–	–	–	–	–	·
O=C(CCN1C(=O)/C(=C\c2ccccc2)SC1=S)N1CCCCC1	–	–	–	–	–	·
CCCOc1ccc(CSCCNC(=S)Nc2ccccc2)cc1	–	–	46	–	–	–
